Source: article PMC6282584 (Chemmedchem, 2018)

Experiments:
[1] = biological target: T1, PR (Rattus norvegicus, UniProt Q63449); test: Termination of early pregnancy in rats; type: in vivo; details: p.o., n=6
T1 sequence (Q63449 1-923): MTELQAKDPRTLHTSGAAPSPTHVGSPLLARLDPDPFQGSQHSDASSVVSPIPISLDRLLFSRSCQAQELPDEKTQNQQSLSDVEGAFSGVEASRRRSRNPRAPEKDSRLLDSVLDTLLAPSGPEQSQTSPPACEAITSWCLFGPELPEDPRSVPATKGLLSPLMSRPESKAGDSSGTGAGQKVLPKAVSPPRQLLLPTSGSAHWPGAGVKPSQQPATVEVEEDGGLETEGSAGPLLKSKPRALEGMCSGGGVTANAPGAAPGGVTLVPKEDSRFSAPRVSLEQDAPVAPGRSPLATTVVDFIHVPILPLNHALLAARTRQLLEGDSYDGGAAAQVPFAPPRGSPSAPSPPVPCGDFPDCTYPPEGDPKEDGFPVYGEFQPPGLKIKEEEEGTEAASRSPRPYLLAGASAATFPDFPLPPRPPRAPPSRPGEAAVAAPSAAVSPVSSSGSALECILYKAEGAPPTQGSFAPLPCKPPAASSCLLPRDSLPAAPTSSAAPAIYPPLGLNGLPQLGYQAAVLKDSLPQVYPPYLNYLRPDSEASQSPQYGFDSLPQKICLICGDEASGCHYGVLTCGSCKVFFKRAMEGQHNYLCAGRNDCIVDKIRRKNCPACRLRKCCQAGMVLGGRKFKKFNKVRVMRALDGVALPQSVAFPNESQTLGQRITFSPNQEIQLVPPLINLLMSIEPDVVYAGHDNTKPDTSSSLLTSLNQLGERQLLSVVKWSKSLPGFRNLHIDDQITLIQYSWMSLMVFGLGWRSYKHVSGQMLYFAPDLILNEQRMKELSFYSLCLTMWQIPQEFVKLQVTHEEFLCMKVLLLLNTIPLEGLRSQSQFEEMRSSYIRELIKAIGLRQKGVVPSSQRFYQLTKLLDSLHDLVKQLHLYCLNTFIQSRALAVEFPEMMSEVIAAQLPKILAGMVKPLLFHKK
Summary of the method: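 Wistar rats (100–230 g) were randomized on Days 5–7 post-coitum (n=6 per group). They received test compound at several doses s.c. or p.o., or vehicle (benzyl benzoate/castor oil 1+4 v/v, or 85 mg polyoxyethylene-(50)-stearate in 100 mL 0.9 % NaCl). Autopsy was on Day 9. Full efficacy meant all animals lacked implantation sites or had only regressed or hemorrhagic sites.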

[2] = biological target: T2, PR (Oryctolagus cuniculus, UniProt P06186); test: Endometrial transformation in rabbits; type: in vivo, rabbit; details: p.o., with progesterone, McPhail index 1 or 1.5
T2 sequence (P06186 1-930): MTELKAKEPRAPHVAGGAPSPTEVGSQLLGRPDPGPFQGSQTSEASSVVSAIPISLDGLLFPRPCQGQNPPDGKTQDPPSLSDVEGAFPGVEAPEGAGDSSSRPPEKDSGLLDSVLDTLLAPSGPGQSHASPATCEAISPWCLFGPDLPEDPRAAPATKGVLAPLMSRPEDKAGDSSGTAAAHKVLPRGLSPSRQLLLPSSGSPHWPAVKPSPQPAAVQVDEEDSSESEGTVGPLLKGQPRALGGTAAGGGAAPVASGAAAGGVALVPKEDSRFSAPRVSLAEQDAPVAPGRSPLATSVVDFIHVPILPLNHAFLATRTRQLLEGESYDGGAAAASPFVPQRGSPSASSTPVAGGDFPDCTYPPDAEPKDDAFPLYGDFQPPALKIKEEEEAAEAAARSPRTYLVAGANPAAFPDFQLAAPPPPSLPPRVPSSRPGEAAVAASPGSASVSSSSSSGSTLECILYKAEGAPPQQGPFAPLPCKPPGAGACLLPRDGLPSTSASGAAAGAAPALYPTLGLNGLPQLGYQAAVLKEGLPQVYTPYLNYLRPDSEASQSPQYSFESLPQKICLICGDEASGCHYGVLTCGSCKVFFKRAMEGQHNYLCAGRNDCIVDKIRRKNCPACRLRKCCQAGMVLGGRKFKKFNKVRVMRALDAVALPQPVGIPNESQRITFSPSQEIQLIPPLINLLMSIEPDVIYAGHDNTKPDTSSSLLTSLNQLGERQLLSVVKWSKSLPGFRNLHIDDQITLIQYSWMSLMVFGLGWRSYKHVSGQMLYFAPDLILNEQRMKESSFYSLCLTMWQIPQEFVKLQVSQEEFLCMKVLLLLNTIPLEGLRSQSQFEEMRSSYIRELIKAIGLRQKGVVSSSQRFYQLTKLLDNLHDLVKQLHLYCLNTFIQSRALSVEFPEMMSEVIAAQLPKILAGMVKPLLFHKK
Summary of the method: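 Juvenile New Zealand white rabbits (35–42 days old, 900–1300 g) were primed with 17β-estradiol, […] s.c., on Days 1–4. For the antagonist test, animals were randomized (n=4) on Days 7–10 to 0.2 mg kg−1 day−1 progesterone s.c. plus test compound p.o. Autopsy was on Day 11. Glandular differentiation was scored by light microscopy as McPhail index 1–4. Full efficacy meant every animal in the group scored 1 or 1.5.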

[3] = Determination of lonaprisan and its metabolites in human serum; type: in vivo; details: single oral 200 mg lonaprisan
Summary of the method: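 Serum was sampled from volunteers after a single oral dose of the parent steroid. Concentration–time profiles of the parent and three metabolites were measured by LC–MS/MS with external calibration against authentic reference compounds. PK parameters were then calculated. Each metabolite AUC(0–∞) was expressed as % of parent AUC and as a share of the summed AUC of drug-related compounds.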

Dose of full efficacy, termination of early pregnancy in rats [1]: 0.5 mg/kg
Dose of full efficacy, endometrial transformation in rabbits [2]: 1.0 mg/kg
Relative contribution to sum of AUC of drug-related compounds [3]: 6%
SMILES: CC(=O)c1ccc([C@H]2C[C@@]3(C)[C@@H](CC[C@@]3(O)C(F)(F)C(F)(F)F)[C@@H]3CCC4=CC(=O)CCC4=C32)cc1 [lonaprisan]
